Paper PMC4116148 (Biochemistry, 2014)
fluorescein = fluorescein: fluorescein label on the Lys side chain

Target: T1, EHD1-EH (Homo sapiens, UniProt Q9H4M9)
T1 sequence (Q9H4M9 444-532 limits assumed): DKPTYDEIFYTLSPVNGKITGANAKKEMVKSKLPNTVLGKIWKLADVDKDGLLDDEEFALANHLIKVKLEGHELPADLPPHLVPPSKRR
Experiment: Fluorescence polarization
Assay type: binding
Summary of the method: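 Fluorescein-labelled peptide probes mixed with the EHD1 EH domain; binding read by fluorescence polarization. Buffer: 25 mM MOPS (pH 6.8), 1 mM CaCl2, 15 mM NaCl, 1.5% DMSO, 0.1% Tween 20.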

| Substance | binding to EHD1-EH (up to 67 μM EHD1-EH, 15 mM NaCl) | loss of affinity (FP direct binding, reduced charge analogue relative to cNPF1^Flu) [fold] |
| --- | --- | --- |
| -YAPAEEGK(Flu)- (cyclo(YAPAEEGK(fluorescein))) [cAPA^Flu] | No binding was observed |  |
| -YNPFEAGK(Flu)- (cyclo(YNPFEAGK(fluorescein))) [cNPF5^Flu] |  | 3 |
